UBC13 inh – inhibitors of human UBC13 polyubiquitin chain formation; 0.47% of 330,000 active; inhibition, % at 20 µM; TR-FRET; AID 485273; in the data active = inhibition above about 45%, passing the limit was not always enough
Target sequence (P61088 whole entry, looked up): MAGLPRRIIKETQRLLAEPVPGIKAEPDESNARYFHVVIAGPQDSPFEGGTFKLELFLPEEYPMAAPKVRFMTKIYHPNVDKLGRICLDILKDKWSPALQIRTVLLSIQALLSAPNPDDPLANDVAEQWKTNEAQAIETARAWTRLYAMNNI
SENP8 block-1 – SENP8 protease inhibition. Q96LD8. purified SENP8, Z-RLRGG-aminoluciferin cleavage, luminescence. inhibition, % at 10 µM. 1.2% of 330,000 active. AID 2540; in the data active = inhibition above about 50%
SENP7 block – SENP7 protease inhibition. 1.5% of 330,000 active. inhibition, % at 5 µM. recombinant SENP7, Z-RLRGG-aminoluciferin luminescence, 40 min;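 active = inhibition above about 50% at the single test dose, limit read from the data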
SENP8 block-2 – blocks human SENP8 cleavage of Nedd8 substrate; Q96LD8; recombinant SENP8, Nedd8 substrate fluorescence; inhibition, % at 20 µM; 0.64% of 360,000 active; AID 602440; in the data active = inhibition mostly above about 40%, no sharp cut-off; inactive = mostly below about 27%
Apaf1 inhib – inhibitors of human Apaf-1 apoptosome; O14727; reconstituted apoptosome caspase-3 activity, DEVD-Rh110 fluorescence; inhibition, % at 20 µM; 0.71% of 330,000 active; AID 489030; active = inhibition of at least 40% at 20 µM
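Material: cell-free apoptosome with Apaf-1, procaspase-3 and caspase-9; Buffer or medium: Hepes pH 7.5 with detergent and BSA; Reagent: cytochrome c trigger plus (Z-DEVD)2-Rh110 caspase-3 substrate; Times: compound with Apaf-1, dATP, procaspase-3 30 min, then 50 min reaction, room temperature; Technique: Rh110 fluorescence intensity.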
SENP6 inh – blocks the human protease SENP6; Q9GZR1; Recombinant SENP6 catalytic domain, aminoluciferin luminescence; inhibition, % at 10 µM; 1.8% of 330,000 active; AID 2599;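 active = inhibition above about 50% at the single tested dose, limit read from the data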
Target sequence (Q9GZR1 628-1112 limits assumed): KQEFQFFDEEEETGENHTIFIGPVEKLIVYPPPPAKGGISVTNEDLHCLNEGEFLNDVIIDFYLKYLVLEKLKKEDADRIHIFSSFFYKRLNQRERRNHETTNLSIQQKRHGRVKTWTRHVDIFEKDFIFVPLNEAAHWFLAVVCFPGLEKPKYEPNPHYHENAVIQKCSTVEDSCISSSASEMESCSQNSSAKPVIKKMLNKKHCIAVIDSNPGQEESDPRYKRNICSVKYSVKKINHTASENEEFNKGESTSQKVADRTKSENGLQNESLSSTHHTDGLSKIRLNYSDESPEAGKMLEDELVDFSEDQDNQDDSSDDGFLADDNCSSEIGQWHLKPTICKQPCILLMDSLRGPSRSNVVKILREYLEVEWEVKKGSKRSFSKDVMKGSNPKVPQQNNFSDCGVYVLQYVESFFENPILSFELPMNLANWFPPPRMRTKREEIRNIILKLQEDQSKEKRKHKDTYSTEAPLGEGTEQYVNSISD
Each line names hits and unclear results; the compound was inactive in the other large screens. An excerpt weighted towards active compounds, which were near 3.1% of everything screened.

CCCNC(=O)C1(C)CCCN(Cc2ccc(C)cc2)C1 (stereo not drawn)	none (no result: UBC13 inh, SENP8 block-1, SENP7 block, Apaf1 inhib, SENP6 inh)
Cc1cccc2c(N=Nc3ccc(S(=O)(=O)Nc4ccc(Cl)cc4)cc3[N+](=O)[O-])c(O)[nH]c12	SENP8 block-2 40
O=C1/C(=C/c2cccs2)SC(=S)N1c1cccc(O)c1	SENP8 block-2 48
CCCC[n+]1ccn(C2=C([O-])c3ccccc3C(=O)/C2=N\S(=O)(=O)c2ccccc2)c1	SENP8 block-2 78, Apaf1 inhib 59
CCC(=O)Nc1ccc2nc(C3CC3)n(Cc3ccc(C(C)(C)C)cc3)c(=O)c2c1	SENP8 block-1 71, SENP7 block 91, SENP6 inh 86
COC(=O)[C@]12CCCCC=C1N(Cc1ccc3c(c1)OCO3)C(=O)[C@H](CC(=O)N1CCSCC1)C2	none (no result: UBC13 inh, SENP8 block-1, SENP7 block, Apaf1 inhib, SENP6 inh)
Cc1ccc(CNC(=O)CC[C@H]2O[C@@H](n3cc(C)c(=O)[nH]c3=O)C[C@@H]2O)o1	none (no result: UBC13 inh, SENP8 block-1, SENP7 block, Apaf1 inhib, SENP6 inh)
CC(C)COC(=O)N1CCCCC1c1cc(C(=O)NCc2ccccc2)no1 (stereo not drawn)	none (no result: UBC13 inh, SENP8 block-1, SENP7 block, Apaf1 inhib, SENP6 inh)
O=[N+]([O-])c1ccc(N/N=C2\CC3CC=CC23)cc1 (stereo not drawn)	none
COc1ccc(-n2nc3c(N4CCC(C(=O)NCc5ccccc5C)CC4)nnc(C)c3c2C)cc1	Apaf1 inhib 59
CNC[C@H](Cc1cccc2ccccc12)NC[C@H](CCSC)NCC1CCC(C(C)(C)C)CC1 (stereo partly drawn)	UBC13 inh 86, Apaf1 inhib 65 (no result: SENP8 block-2)
COC(=O)CC1OCC=C2CN3CCC45C6=CC(=O)C(=O)C([N+](=O)[O-])=C6NC4C1C2CC35 (stereo not drawn)	SENP8 block-2 109.6 (no result: UBC13 inh, SENP8 block-1, SENP7 block, Apaf1 inhib, SENP6 inh)
O=[N+]([O-])c1ccccc1NCCOc1ccccc1	SENP8 block-1 60, SENP7 block 73, SENP6 inh 82
CC(C)c1ccc(C(=O)N2CCCCC2c2cc(C(=O)NCc3cccnc3)no2)cc1 (stereo not drawn)	none (no result: UBC13 inh, SENP8 block-1, SENP7 block, Apaf1 inhib, SENP6 inh)
COc1cccc(CN(C)CCCn2cnc3c(SC)ncnc32)c1	none (no result: UBC13 inh, SENP8 block-1, SENP7 block, Apaf1 inhib, SENP6 inh)
CC1=NN(c2ccc(Cl)c(C(=O)O)c2)C(=O)/C1=C\c1ccc(-c2ccc(C(=O)O)cc2)o1	none (no result: UBC13 inh, SENP8 block-1, SENP7 block, Apaf1 inhib, SENP6 inh)
COc1ccc(C2=Nc3ccccc3N(C(=O)c3cccnc3)C2C(=O)NC(C)(C)C)cc1 (stereo not drawn)	none (no result: UBC13 inh, SENP8 block-1, SENP7 block, Apaf1 inhib, SENP6 inh)
O=C(Nc1ncc([N+](=O)[O-])s1)c1ccc2c(c1)OCO2	SENP8 block-1 97, SENP7 block 102, SENP6 inh 96
CCOC(=O)N1CCC(NC(=O)c2ccc3c(c2)sc2nc(-c4ccc(OC)cc4)cn23)CC1	Apaf1 inhib 44 (no result: SENP8 block-2)
Cn1c(NCc2ccccc2F)nc2cc(-c3cccc(C(F)(F)F)c3)sc2c1=O	none (no result: UBC13 inh, SENP8 block-1, SENP7 block, Apaf1 inhib, SENP6 inh)
CC1=NN(c2ccccc2)C(=O)/C1=C/c1ccc(-c2ccc(C)c(C(=O)O)c2)o1	Apaf1 inhib 68 (no result: SENP8 block-2)
O=C(Nc1ccc(NC(=O)c2ccco2)nc1)c1cccc(F)c1	none
Cc1ccc2c(CN3CCN(c4ccc(Cl)c(Cl)c4)CC3)cc(=O)oc2c1	none (no result: UBC13 inh, SENP8 block-1, SENP7 block, Apaf1 inhib, SENP6 inh)
CC(=O)N(C)c1ccc(C=C2C=Cc3ccccc32)cc1	none (no result: UBC13 inh, SENP8 block-1, SENP7 block, Apaf1 inhib, SENP6 inh)
CC1(C)OCC(CNC(=O)c2[nH]c(C(F)(F)F)nc2-c2ccccc2)O1 (stereo not drawn)	none (no result: UBC13 inh, SENP8 block-1, SENP7 block, Apaf1 inhib, SENP6 inh)
C#CCOCCOCCOCCNc1nc(N2CCN(C(=O)[C@H](CCCCN)n3cc(C(N)CO)nn3)CC2)nc(N2CCN(C(=O)[C@H](CCCCN)n3cc(C(N)COC(=O)C(F)(F)F)nn3)CC2)n1 (stereo partly drawn)	UBC13 inh 76.1 (no result: SENP8 block-2)
O=C1C(=Cc2cccn2-c2ccc(O)cc2)C(=O)c2ccccc21	SENP8 block-2 28
CC(C)(C)c1cc[n+](-c2[nH]c(=O)sc2/C=N/NC([S-])=Nc2ccccc2)cc1	SENP8 block-2 25
COc1ccc(-c2ccc(/C=C3\C(=O)N(c4ccccc4)N=C3c3ccccc3)o2)c([N+](=O)[O-])c1	SENP8 block-2 46.0
C#CCOCCOCCOCCNc1nc(N2CCN(C(=O)CCCCCCCCCCNC(=O)[C@@H](CCSC)n3cc(CCO)nn3)CC2)nc(N2CCN(C(=O)CCCCCCCCCCNC(=O)[C@H]([C@@H](C)CC)n3cc(CCCCCN)nn3)CC2)n1	UBC13 inh 116.3, Apaf1 inhib 50.9 (no result: SENP8 block-2)
Cc1nc(-c2ccc(Br)cc2)ccc1C(=O)O	SENP6 inh 75
Nc1ccccc1/C=C/c1ccccc1N	none (no result: UBC13 inh, SENP8 block-1, SENP7 block, Apaf1 inhib, SENP6 inh)
CC(=O)c1ccc(NC(=O)CSc2nnc(-c3ccco3)c(-c3ccco3)n2)cc1	SENP8 block-2 45
Nc1cc(N2CCCC2)c(Cl)cc1[N+](=O)[O-]	Apaf1 inhib 43
CN(C)c1cccc(/C=C(\C#N)c2ccccc2)c1	SENP8 block-1 57, SENP6 inh 55
CCN(CC)CC(=O)Nc1cccc2c1C(=O)c1ccccc1C2=O	SENP8 block-2 40
Cc1ccc(C(NC(=O)C(C)C)c2cc([N+](=O)[O-])c3cccnc3c2O)cc1 (stereo not drawn)	SENP8 block-2 55
CC1=NN(c2ccc(C(=O)O)cc2)C(=O)/C1=C/c1ccc(-c2ccccc2F)o1	Apaf1 inhib 58
OC[C@@H]1CN(Cc2ccc(F)cc2)C[C@H](n2cnc3c(N4CCN(c5ccccc5)CC4)ncnc32)O1	none (no result: UBC13 inh, SENP8 block-1, SENP7 block, Apaf1 inhib, SENP6 inh)
CCN(CC)CC(=O)Nc1c(C)cccc1C	none
COc1ccc(NS(=O)(=O)c2ccc(NC(=S)NC(=O)c3cccc(F)c3)cc2)nn1	SENP8 block-1 84.5, SENP7 block 80.4, SENP6 inh 92.0
COc1ccc(Cn2cc(CN(C)C3CN(Cc4cn(Cc5ccc(OC)cc5)nn4)S(=O)(=O)C3)nn2)cc1 (stereo not drawn)	none (no result: UBC13 inh, SENP8 block-1, SENP7 block, Apaf1 inhib, SENP6 inh)
O=S(=O)(Nc1ccc(-c2nc3cccnc3s2)cc1)c1ccccc1F	SENP8 block-1 66, SENP6 inh 83
Cc1ccc(/C=C2\SC(=S)N(CCC(=O)NNS(=O)(=O)c3ccccc3)C2=O)cc1	SENP8 block-2 59
O=C(Nc1ccccc1)c1cn2ccccc2n1	SENP8 block-1 81.9, SENP7 block 90.6, SENP6 inh 90.2
CC(=O)N1N=C(c2cccc([N+](=O)[O-])c2)OC1c1ccc(Br)cc1 (stereo not drawn)	none
CC(C)N=Cc1c(O)[nH]c2ccccc12	none
C#CCOCCOCCOCCNc1nc(N2CCN(C(=O)CCCCCCCCCCNC(=O)[C@H]([C@@H](C)CC)n3cc(CCCCN=C(N)N)nn3)CC2)nc(N2CCN(C(=O)CCCCCCCCCCNC(=O)[C@H](CCCCN)n3cc(C[C@@H](C)CC)nn3)CC2)n1	UBC13 inh 122.2, Apaf1 inhib 55.5 (no result: SENP8 block-2)
Cc1c(N/N=C(\C#N)C(=O)c2ccccc2)c(=O)n(-c2ccccc2)n1C	SENP8 block-2 40 (no result: UBC13 inh, SENP8 block-1, SENP7 block, Apaf1 inhib, SENP6 inh)
CCCCN(C=O)c1c(CC)nc2ccc(C(=O)NCCCN3CCCC3=O)cn12	none (no result: UBC13 inh, SENP8 block-1, SENP7 block, Apaf1 inhib, SENP6 inh)
C#CCOCCOCCOCCNc1nc(N2CCN(C(=O)CCCCCCCCCCNC(=O)[C@H]([C@@H](C)CC)n3cc(CCCCCN)nn3)CC2)nc(N2CCN(C(=O)CCCCCCCCCCNC(=O)[C@@H]([C@H](C)O)n3cc(C)nn3)CC2)n1	UBC13 inh 118, Apaf1 inhib 50
O=C(O)CCN1C(=O)/C(=C\c2ccc(OCc3ccccc3)c(OCc3ccccc3)c2)SC1=S	none
CSc1ncccc1C(=O)Nc1nc2ccc(Oc3ccccc3)cc2s1	SENP8 block-1 90, SENP7 block 95, SENP6 inh 94
COCCNC(=O)C1(C)CCCN(C(=O)c2cccc(OC(F)(F)F)c2)C1 (stereo not drawn)	none (no result: UBC13 inh, SENP8 block-1, SENP7 block, Apaf1 inhib, SENP6 inh)
Cc1coc2c1C(=O)C(=O)c1c-2ccc2c(C)cccc12	Apaf1 inhib 96.0
CC(=O)Nc1nc(-c2ccc(Cl)cc2)ns1	SENP6 inh 55
CC(=O)c1ccc(NC(=O)c2ccc3nc(-c4ccco4)c(-c4ccco4)nc3c2)cc1	Apaf1 inhib 52
Cc1cc(C(=O)N2CCCC(C)(C(=O)NS(=O)(=O)C3CC3)C2)n(C(C)(C)C)n1 (stereo not drawn)	none (no result: UBC13 inh, SENP8 block-1, SENP7 block, Apaf1 inhib, SENP6 inh)
CCCCNC(=O)C1c2ccccc2OCC(=O)N1C1CC1 (stereo not drawn)	none (no result: UBC13 inh, SENP8 block-1, SENP7 block, Apaf1 inhib, SENP6 inh)
COCCNc1nc(Nc2ccc(Cl)cc2F)c2sccc2n1	none (no result: UBC13 inh, SENP8 block-1, SENP7 block, Apaf1 inhib, SENP6 inh)

Screening data as filed in PubChem.
